Only some compounds are listed: those with a hit (about 8.7% of all), similar ones and a draw of the others.
E coli WT exp = E. coli BW25113 growth inhibition, expanded screen; OD600 absorbance; growth inhibition, % at 100 µM; 98,000 compounds, 0.15% hits;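 active = growth inhibition above about 50% at one test dose, limit read from the data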;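 also: growth measured after 20 h incubation at 37 °C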
PostGolgi ctrl = yeast control strain growth, post-Golgi counter-screen; efflux-deficient yeast background strain, growth absorbance A615, 16 h; inhibition, % at 10 µM; 98,000 compounds, 5% hits; AID 738
Cav32 inh = blocks human Cav3.2 T-type calcium channel. O95180. Cav3.2-expressing cells, Fluo-4 calcium fluorescence FDSS; hits give low values. B-score at 10 µM. 100,000 compounds, 4% hits;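 active = single-dose well whose peak fluorescence ratio is a statistical outlier from its plate by either plate-standardised score or position-corrected B-score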
PostGolgi yeast = growth inhibition of a yeast mutant, post-Golgi transport screen. post-Golgi transport phenotypic cell assay. inhibition, % at 10 µM. 98,000 compounds, 0.9% hits;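 also: yeast cells grown in 1536-well plates; yeast grown about 18 h at 30C before absorbance read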
Pyk2 oligo antag = blocks oligomerization of human Pyk2 in cells. Q14289. Q293 cells, Pyk2 FERM NanoBiT luminescence; hits give low values. z-score (the deposit names both 25 µM and 10 µM). 99,000 compounds, 0.83% hits;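 active = Z-score of -3 or lower, scaled per plate to the spread of control and sample wells; inactive = z-score above -3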;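 also: negative z-score means lost luminescence so less FERM oligomerization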
Ecoli tolC = blocks growth of E. coli BW25113 tolC mutant; 65,000 compounds, 2.2% hits; OD615; AID 573; growth inhibition, % at 10 µM (by protocol);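 active = growth inhibition at or above a cutoff equal to the mean over every tested compound plus 3 SD, cut at about 60% in these data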;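 also: growth measured after 20 h incubation at 37 °C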
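signal = optical density read at 615 nm | test system = E. coli ΔtolC::kan strain BW25113 | timing = 20 h compound exposure of bacteria at 37 °C | buffer or medium = LB medium plus 50 µg/mL kanamycin | compound dosing = 10 µM final, single dose | evaluation = % inhibition of E. coli growth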
Numbers without * were called inactive; x = no result shown. Rule as the data show it, unless noted: active = inhibition above about 30%; inactive = the rest.

SMILES | E coli WT exp | PostGolgi ctrl | Cav32 inh | PostGolgi yeast | Pyk2 oligo antag | Ecoli tolC
CCN(CC)S(=O)(=O)c1cc(C(=O)NC2CCCCC2)ccc1C | 4 | 1 | 0.61 | 1 | -0.88 | -3
COc1cccc(-c2nc(N3CCCCC3)c3ccccc3n2)c1O | x | x | x | x | x | 8
Nc1nc2n(n1)C(c1cccs1)CC(c1ccc(Br)cc1)N2 (stereo not drawn) | -1 | 10 | 0.24 | -2 | -3.2* | 0
CCn1c(SC(C)C)nnc1-c1cc(-c2ccccc2)sc1N | x | x | -3.7* | x | -0.89 | x
Cc1csc(NC(=O)C2CCCN(S(=O)(=O)c3ccc(Br)s3)C2)n1 (stereo not drawn) | -3 | 20 | x | -2 | 0.27 | 71*
CC1CN(S(=O)(=O)c2ccc(NC(=O)c3cc(-c4ccccc4O)n[nH]3)cc2)CC(C)O1 (stereo not drawn) | -14 | 1 | -0.91 | 4 | -3.1* | -2
Cc1cc(-c2cc(C(=O)NCc3ccccc3)on2)nc(NC2CCCC2)n1 | x | x | -0.11 | x | x | x
CC1(C)CC(=O)C=C(Nc2cc(-c3ccccc3)[nH]n2)C1 | 8 | 5 | 0.96 | 28 | -1.5 | 1
COC(=O)Cc1c(C)c2ccc(OCC(C)=O)c(C)c2oc1=O | 2 | 2 | 0.55 | 10 | -0.69 | 5
CCC(=O)N1CCN(c2ccc(OC)cc2[N+](=O)[O-])CC1 | -3 | 2 | 0.72 | -2 | -0.28 | x
Cc1ccc(S(=O)(=O)c2c(N)n(/N=C/c3ccco3)c3nc4ccccc4nc23)cc1C | -17 | 20 | -0.11 | -6 | -1.2 | 20
Cc1ccc(/C=C(/C#N)c2nc(CCN3C(=O)c4ccccc4C3=O)cs2)cc1 | -3 | 16 | -0.086 | 0 | -3.2* | x
CCOC(=O)C1(CC/C(C)=N\NC(N)=O)CC(C)(C)OC1=O (stereo not drawn) | x | x | x | x | 0 | x
O=C(CSc1nc(O)c(C2CCCCC2)c(=O)[nH]1)Nc1ccc(Cl)cc1 | 1 | 7 | -7.8* | 0 | -1.4 | 62*
Nc1c(Nc2ccccc2)c2ccccc2oc1=O | 16 | 9 | -0.12 | -5 | 1.1 | 16
O=C(NCc1ccccc1)C(c1ccc(F)cc1)N(Cc1ccc2c(c1)OCO2)C(=O)Cn1nnc(-c2cccs2)n1 (stereo not drawn) | x | x | -5.1* | x | -1.1 | x
O=C(O)C1CCCCC1C(=O)Nc1ccccc1Cl (stereo not drawn) | 0 | 0 | -1.5 | -6 | 0.18 | x
CCCCC(CC)CN1C(=O)/C(=C/c2ccncc2)SC1=S (stereo not drawn) | 3 | 32* | -0.067 | 13 | -0.49 | x
COC(C)(C)[C@]12CC(O)(c3ccccc3)ON1[C@H]1CCCCC1N2O (stereo partly drawn) | 7 | 32* | -0.77 | 1 | -0.5 | -27
CN(C)/C=C/C(=O)c1cccc(Cl)c1 | -2 | 45* | -0.24 | 0 | -0.22 | x
CCCCc1nn(-c2cc(Cl)ccc2OC)c2c1C(=O)CC(C)(C)C2 | -4 | 32* | -3.2 | -4 | x | x
CCN1CCN(c2ncnc3c2cnn3-c2ccccc2)CC1 | 3 | 14 | x | -1 | x | -3
CC(C)CC(C(=O)Nc1oc(-c2ccccc2)c(-c2ccccc2)c1C#N)N1C(=O)c2ccccc2C1=O (stereo not drawn) | x | x | -3.4 | x | -3.7* | x
N#C/C(=C\c1cn(CCOc2ccccc2)c2ccccc12)C(=O)NCC1CCCO1 (stereo not drawn) | -3 | 17 | -4.4* | 6 | -2.3 | x
CC(=O)NN1C(=O)/C(=C\c2ccc(C)cc2)SC1=S | -5 | 7 | 2.6 | 1 | 1.3 | x
SMILES | E coli WT exp | PostGolgi ctrl | Cav32 inh | PostGolgi yeast | Pyk2 oligo antag | Ecoli tolC
CCOc1cc(C)c(Cl)cc1S(=O)(=O)n1cnc2ccccc21 | -3 | 8 | -5.7* | 3 | 0.39 | 39
CC(CN1CCCC(C(N)=O)C1)c1ccccc1 (stereo not drawn) | 1 | 0 | 0.53 | -5 | 0.14 | -10
COC(=O)c1ccc(NS(=O)(=O)c2ccc(OC)cc2)cc1 | 9 | 22 | -0.78 | 11 | -0.69 | 25
Cc1cccc2cc(C#N)c(SCC(=O)N3CC(=O)Nc4ccccc43)nc12 | 1 | -8 | -1.4 | 0 | -3.1* | 16
COc1ccc(OC)c(NC(=O)CN2C(=O)NC3(CCOc4ccccc43)C2=O)c1 (stereo not drawn) | 1 | 0 | -0.19 | 15 | -0.45 | x
CSc1nc2ccc(S(=O)(=O)NC3CCCCC3)cc2s1 | -2 | 71* | x | 0 | -1.6 | 16
Cc1ccc(NC(=O)c2ccc(CN3CCN(C)CC3)cc2)cc1Nc1nccc(-c2cccnc2)n1 | x | x | -0.0012 | x | x | x
CCOC(=O)CN(C(=O)CSc1nnc2c(n1)[nH]c1ccc(F)cc12)c1ccccc1 | 1 | 8 | -4.3* | 3 | -1.8 | x

Bioassay records (PubChem BioAssay)
